Reference: ChEMBL document CHEMBL4513216, “Probing the Open Global Health Chemical Diversity Library for Multistage-Active Starting Points for Next-Generation Antimalarials” (ACS Infect Dis, 2020)

Assay: Toxicity liver stage against HepG2, at 10uM
Assay type: cell-based
Parameters: test concentration 10 uM, cell line HepG2-A16-CD81EGFP
Conditions: human, HepG2-A16-CD81EGFP cells; read-out: INHIBITION
In short: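 Uninfected HepG2-A16-CD81EGFP cells, 3 × 10^3 per well, 1536-well, plated on prespotted compound at 10 μM final, parasite-free screening media added to match infected plates; puromycin 10 μM positive, DMSO 0.5% negative; run in parallel with 48 h PbLuc assay at 37 °C, 5% CO2; viability by CellTiter-Glo luminescence, normalized to controls.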

SMILES | cytotoxicity at 10 µM
O=C1CN(c2ccc(CNC(=O)Nc3nnc(C4CC4)s3)cc2)CCN1 | -3.73%
Cc1cc(S(=O)(=O)N(CC(N)=O)CC(C)C)ccc1Br | -10.1%
OC(c1ccccc1)C1CCN(Cc2csc(-c3ncccn3)n2)CC1 (stereo unspecified) | -3.87%
CC(C)(C)C(CCO)NC(=O)Nc1ccncc1 (stereo unspecified) | -3.28%
CN1CCC(N[C@@H]2CO[C@H](CNC(=O)Nc3ccccc3)[C@H]2O)CC1 | 6.31%
O=C(NC[C@H]1OC[C@@H](NC2CCC(F)(F)CC2)[C@@H]1O)c1ccccc1 | -4.1%
COc1ccc(CC(=O)N2CC(=O)NCC(C)(C)C2)cc1 | -0.634%
O=C(Nc1cccc(C(F)(F)F)c1)N1CCN(CCn2ccnc2)CC1 | -25.3%
CS(=O)(=O)N1CCN(C(=O)C2CSCCC(=O)N2)CC1 (stereo unspecified) | 0.565%
O=C(c1ccc2[nH]ccc2c1)N1CCCSCC1CN1CCCC1 (stereo unspecified) | 9.4%
CCCS(=O)(=O)N1CCOC2(COCCN(C(C)=O)C2)C1 (stereo unspecified) | 19.9%
O=C([C@H]1COC[C@H]2CN(CC3CC3)C[C@H]21)N1CCOCC1 | 11.8%
CO[C@@H]1CCN(c2ncc(F)cn2)[C@@H]2CN(CC3CC3)C[C@@H]21 | 12.3%
Cc1ccsc1C(=O)N1CCCn2nnc(Cn3cccn3)c2C1 | 7.37%
CC(C)Nc1ncnc2c1CCN(c1cc(C(F)(F)F)ncn1)CC2 | 6.07%
O=C(NCc1cccnc1)C1=NOC2(CCCN(CCO)C2)C1 (stereo unspecified) | 5.66%
Clc1cccc(Cl)c1CNCCOc1ccccn1 | -13.2%
O=C(NCC(F)F)c1cc(-c2ccccc2)nc2ncnn12 | -3.37%
CCOC(=O)C1=NOC(Cc2cc(OC)c3c(c2)OCO3)C1 (stereo unspecified) | 9.98%
Cc1cccc(NC(=O)c2cccc(OCc3nnnn3C)c2)n1 | 3%
CN[C@@H]1CCC[C@@H](Oc2ccccc2Oc2ccc(C)cc2)[C@@H]1O | -14.2%

SMILES | cytotoxicity at 10 µM
Cc1nccn1-c1nccnc1C1CCCN(C2CCCC2)C1 (stereo unspecified) | -0.55%
Cc1nc(CC(=O)N2CCc3nc(-c4cnccn4)nc(O)c3C2)cs1 | 16.2%
COc1cc(Br)cc(CNC2CCCNC2=O)c1O (stereo unspecified) | 2.37%
COCCCN(C)c1cc(C(F)(F)F)nc(-c2cccnc2)n1 | -4.83%
CN(Cc1cscn1)C(=O)C(c1ccccc1)N1CCSCC1 (stereo unspecified) | 9.26%
O=C1OCCC1N1CCN(c2ccccn2)CC1 (stereo unspecified) | 7.37%
Cc1n[nH]cc1CNC(=O)Nc1cccc(OCC(F)(F)F)c1 | 8.64%
Cn1cc(CCNC(=O)c2cc3ccccc3nc2N2CCCC2)cn1 | -1.29%
O=S(=O)(c1cc2ccccc2o1)N1CCCC1 | 20.2%
N#Cc1c(Cl)nsc1NCc1ccc(N2CCSCC2)cc1 | 1.24%
CCN1CCN(C(C)CNC(=O)Nc2nc3ccccc3s2)CC1 (stereo unspecified) | -2.32%
O=C(c1ccc(F)c(Br)c1)N1CCCN2CCCC2C1 (stereo unspecified) | -0.746%
CNS(=O)(=O)c1cccc(C(C)NCc2ccc(F)c(F)c2)c1 (stereo unspecified) | 16.2%
CCS(=O)(=O)c1ccc(N2CCC(NC(=O)CC3CCCC3)CC2)cc1 | 22.7%
Cc1ccc(C(=O)NCCNCC2CNc3ccnn3C2)cc1F (stereo unspecified) | -1.62%
CNc1cc(N2CCCC2CNCc2ccco2)ncn1 (stereo unspecified) | -10.4%
CC(NCc1cnc(C2CCC2)s1)c1ccc(-n2cccn2)cc1 (stereo unspecified) | 7.67%
Cc1noc(CS(=O)(=O)C/C=C/c2ccccc2)n1 | -10.9%
CCSCc1cccc(NC(=O)N(C)Cc2ncnn2C)c1 | -0.477%
CCOc1ccccc1Oc1ccc(CN)cn1 | 6.03%
Cc1cnc(CCN(C)C(=O)c2ccc(O)nc2C)s1 | -1.56%

SMILES | cytotoxicity at 10 µM
CCOc1ccc(CSC(C)c2nc(C)no2)nc1 (stereo unspecified) | -9.32%
CCC1CN(C)c2ccccc2CN1C(=O)Nc1cccc(F)c1 (stereo unspecified) | 5.9%
CN(CCS(=O)(=O)c1cc(Cl)ccc1Cl)CC(=O)Nc1cccc(F)c1 | 13.9%
Cc1nc(CN2CCC23CCN(C(=O)c2ccco2)CC3)cs1 | -98.9%
COc1cccc(C(=O)C2CCCN(c3cc(C#N)ccn3)C2)c1 (stereo unspecified) | 1.85%
CC(=O)NCC(=O)N1Cc2cnc(CC(C)C)nc2C1 | -6.12%
O=C(Nc1ccccc1)c1cccc(S(=O)(=O)NC[C@@H]2C[C@H](F)CN2)c1 | 2.83%
Cn1ccnc1C1CCN(S(=O)(=O)c2ccc3oc(=O)[nH]c3c2)CC1 | 1.93%
CSc1cccc(CN(C)C(=O)c2cccc(C3CCCNC3)c2)c1 (stereo unspecified) | -1.08%
CCc1nnc(NC(=O)CCN2CC=C(c3cnn(C)c3)CC2)s1 | 2.66%
Cc1cccc2c(=O)c(C(=O)N3CCCC4(CN(C)C(=O)O4)C3)c[nH]c12 (stereo unspecified) | 10.5%
CCC(C)Oc1ccc(CNCCNC(C)=O)cc1Cl (stereo unspecified) | 1.12%
CCc1ncc(C(=O)N(C)Cc2cc(-c3ccncc3)no2)cn1 | -13.2%
Cc1ccc(CN(CCN(C)C)C(=O)Nc2ccc(C)c(C#N)c2)s1 | 5.57%
Cc1nccn1CCCN1CCC(c2nccn2CC2CCC2)CC1 | -20.8%
Cc1ccccc1N1CCCN(C(=O)CC2CN(C(C)C)CCO2)CC1 (stereo unspecified) | -3.11%
Cc1c(NC(=O)c2ncn[nH]2)cccc1C(=O)NC(C)(C)C | -8.93%
Cc1cc(C(=O)NC(C)c2nnn[nH]2)c2cccc(C)c2n1 (stereo unspecified) | -16.4%
Cc1ccccc1[C@@H]1CN(Cc2ccc(C(F)(F)F)nc2)C[C@H]1C(=O)O | 5.33%
O=C(NCc1nn(-c2ccccc2)c2c1CCC2)C1CC1 | -8.36%
CCn1cnnc1CNC(=O)N(C)Cc1ccc2c(c1)OCO2 | -5.83%

SMILES | cytotoxicity at 10 µM
CCN1CCN(CCNC(=O)c2ccn(-c3ccc(F)cc3)n2)CC1 | -26.2%
Cc1nc(C)n(C2CCCN(C(=O)c3cscn3)C2)n1 (stereo unspecified) | -8.78%
Cc1nc(C)n(CC2CCCN2Cc2nc(N)c3ccccc3n2)n1 (stereo unspecified) | -0.192%
CN(Cc1cn2ccccc2c1C#N)C1CCCN(c2cccnn2)C1 (stereo unspecified) | -11.9%
Cn1ccnc1CN1CCCCC1Cn1cccn1 (stereo unspecified) | 5.94%
CC(c1nc(C2CC2)no1)N1CCN(Cc2cccc(C#N)c2)CC1 (stereo unspecified) | 3.92%
COc1ccc(CN(C)[C@@H]2COC[C@H]2c2ccc(F)cc2)c(OC)c1 | 8.54%
CC(C)NC(=O)[C@@]12CCO[C@@H]1CCN(Cc1ccco1)C2 | -3.31%
O=C(NCc1cn2c(n1)CN(CC1CCOCC1)CC2)C1CCC1 | -12.1%
CCN1c2ccc(-c3cncn3CC(=O)NC(C)(C)C)cc2CC1C (stereo unspecified) | -0.579%
COc1cccc(C(=O)N2CCc3nc(C4CCCN4)ncc3C2)c1 (stereo unspecified) | -7.28%
O=C(NCCc1ccccn1)[C@@H]1CC[C@@H]2[C@@H](CCN2Cc2ccoc2)O1 | 8.21%
Cc1ccc(CNC2CC3(CCN(CCO)CC3)c3ccccc32)s1 (stereo unspecified) | -108%
O=C(c1ccccc1)N1CCC2(CC1)CNc1c(F)cccc12 | 7.33%
CN(C)Cc1cncc2c1CCN(Cc1cnn(C)c1)C2 | 4.13%
Cc1nnsc1CN1C[C@H]2CC[C@@H](C1)N(Cc1ccccc1)C2 | 9.47%
CSc1ccccc1CN1C[C@@H]2CC[C@H]1CN(Cc1[nH]cnc1C)C2 | -8.96%
CC1(C)CC(n2cc3nc(N4CCOCC4)[nH]cc-3c2=O)CC(C)(C)N1 | -19.9%
